Reference: PMC4009363 (Nature chemical biology, 2013)
Read-outs that look alike come from different tables or passages of the source.

What was measured:
[1] = system: LSCe cells; assay: LSCe cell co-culture cobblestone area; type: cell-based, mouse; conditions: for EC50: read-out: EC50 for LSCe cells in co-culture (cobblestone area formation), MLL-AF9 LSCe cells in co-culture with stroma; for selective inhibition of LSCe cells relative to normal HSPCs: co-culture; for validated hit from the screen: inhibits LSCe cells relative to normal HSPCs, no significant stromal toxicity
[2] = system: normal HSPCs; assay: HSPC co-culture on primary bone marrow stromal cells; type: cell-based, mouse
Method in brief: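 Normal mouse HSPCs (400 per well) were plated in 384-well format on primary CD105⁺ bone-marrow stromal cells and held at 33°C/5% CO₂. The stroma was isolated from GFP-transgenic or wild-type C57BL/6 mice by anti-CD105 magnetic-bead selection and grown 2–3 days at 33°C before use. Test compound was run at 8–12 concentrations in duplicate, with a cytotoxic control at 22 μM.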

[3] = system: human AML cell lines (U937, THP-1, NOMO-1, SKM-1, NB4, and OCI-AML3); assay: Human AML cell line viability screen; type: cell-based; conditions: for EC50: Homo sapiens
[4] = system: LSCe cells on pretreated OP9 stroma; assay: Stromal pretreatment screen; type: cell-based, mouse
[5] = system: OP9 or BMSC stromal cells; assay: Stromal toxicity screen; type: cell-based, mouse; conditions: stroma pretreatment
Method in brief: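 OP9 (6,750/well) or primary BMSC (2,000/well) stromal cells plated in 384-well plates. After 24 h, test compound added at 8 concentrations; incubated 72 h at 37°C/5% CO₂. Viability read by CellTiter-Glo ATP luminescence. Toxicity called when mean signal fell 3 SD (BMSC) or 5 SD (OP9) below DMSO control at concentrations below 20 μM.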

[6] = system: patient-derived, primary human leukemia cells; assay: Human CAFC assay, patient-derived leukemia cells on MS-5 stroma; type: cell-based; conditions: lovastatin: treated 6 days, assessed at 5 weeks (2 weeks for FLT3-ITD)
Method in brief: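 CD34-enriched cells from bone marrow/peripheral blood of AML patients (presentation or relapse) seeded on MS-5 mouse stroma (20,000/well, 96-well, plated 1 day earlier, 37°C/5% CO₂). Seeding density set for one cobblestone per control well at 5 weeks. Medium: α-MEM, 12.5% FCS, 12.5% horse serum, monothioglycerol, 1 µM hydrocortisone, 20 ng/ml human IL-3. Test compound added next day (0.2% DMSO final) for 6 days, then rinsed and refed; half media change at 3 weeks. Score: fraction of replicate wells with ≥6 tightly packed cells beneath stroma.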

[7] = system: dsRed+ LSCe cells and GFP+ HSPCs; assay: BMSC stromal pretreatment with admixed LSCe cells and HSPCs; type: cell-based, mouse; conditions: bone marrow stromal cells pretreated for 3 days
Method in brief: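 Wild-type C57BL/6 BMSC monolayers (384-well) treated with test compound for 3 days at 33°C/5% CO₂, then rinsed twice with PBS. 1200 GFP⁺ HSPCs (UbiquitinC-GFP mice) and 1200 dsRed⁺ LSCe cells plated together onto them. 5 days later, wells imaged at 10x in dsRed and GFP channels; total cell area per channel per well quantified. Mean ± SEM of quadruplicates.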

[8] = system: LSCe cells; assay: Gene-expression profiling of LSCe cells with GSEA; type: cell-based, mouse; conditions: 5 μM, 6 hours, in suspension
Method in brief: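 250,000 LSCe cells per sample exposed to test compound or DMSO (n = 5 and 2, respectively) for 6 h in suspension in IMDM, 10% FBS, 1% Pen-Strep. RNA extracted, amplified, and hybridized to Illumina MouseRef-8 v2.0 Expression BeadChips.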

[9] = system: murine AML cell lines; assay: Murine myeloid cell line viability; type: cell-based; conditions: Mus musculus, 72 h, read-out: EC50 against murine AML cell lines
[10] = system: normal HSPC (CD34+ cells from umbilical cord blood); assay: Human CAFC assay, normal CD34+ cord blood cells on MS-5 stroma; type: cell-based; conditions: treated 6 days, assessed at 5 weeks
[11] = system: dsRed+ LSCe cells and GFP+ HSPCs; assay: Admixed LSCe cells and HSPCs co-cultured with primary BMSCs, direct treatment; type: cell-based, mouse; conditions: 200 nM lovastatin, assessed 5 days later
Method in brief: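 Primary BMSC monolayers from C57BL/6 mice plated in 384-well format. 3 days later, 800 dsRed⁺ LSCe cells and 1600 GFP⁺ HSPCs (UbiquitinC-GFP mice) added. Test compound or DMSO added 24 h later and incubated 5 days. Wells imaged in dsRed and GFP channels at 10x; total cell area per well quantified for each channel. Mean ± SEM of quadruplicates, two independent experiments.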

[12] = system: MOZ-TIF2 LSCe cells; assay: MOZ-TIF2 LSCe cell co-culture with BMSCs; type: cell-based; conditions: Mus musculus, BMSC, read-out: EC50, MOZ-TIF2 LSCe cells in co-culture
[13] = system: LSCe cells; assay: Limiting dilution syngeneic transplantation of ex vivo treated LSCe co-cultures; design: species or system mouse; conditions: 500 to 10,000 LSCe cells, 24-hour ex vivo exposure to 5 μM lovastatin in co-culture with BMSCs
[14] = system: LSCe cells and HSPCs; conditions: mixed cultures exposed ex vivo 48 hours to 5 μM lovastatin; relative to DMSO
[15] = system: LSCe cells; assay: Mevalonate rescue of lovastatin treatment in LSCe/OP9 co-culture; type: cell-based, mouse; conditions: 2 mM mevalonate, 1 μM lovastatin, OP9 stroma
Method in brief: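 GFP⁺ OP9 stroma (13,500 per well) was plated on gelatin-coated 96-well plates. After 24 h, 2,000 sorted mouse LSCe cells were added. About 24 h later, 2 mM mevalonolactone and/or 1 μM lovastatin were added together, at constant DMSO (0.2% final). After 3 days, medium was fully changed and reagents were re-added.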

[16] = system: AML; conditions: phase 1 clinical trial in AML; cited from earlier work
[17] = system: FLT3-mutated AML; conditions: cited from earlier work

Structure (SMILES): CC1(C)C(C(=O)Nc2ccc(S(=O)(=O)c3ccc(NC(=O)C4C(C)(C)C4(C)C)cc3)cc2)C1(C)C [BRD7116]
- EC50 [1]: 200 nM
- activity against normal HSPCs ([2]; co-cultured on primary BMSC stroma): limited activity
- inhibition of AML cell lines ([3]; at 20 μM): ~ 50%
- change in stromal morphology [4]: not accompanied by an obvious change in stromal morphology
- stromal cell viability (CellTiter-Glo) [5]: without evidence of altered stromal cell viability
- activity against patient-derived primary human leukemia cells (cobblestone area formation) [6]: showed activity
- relative inhibition of LSCe cells and HSPCs on pretreated stroma [7]: preferentially inhibited the LSCe cells compared to HSPCs
- transcriptional changes (GSEA) [8]: induced transcriptional changes consistent with myeloid differentiation

Structure (SMILES): CC(C)c1c(C(=O)Nc2ccccc2)c(-c2ccccc2)c(-c2ccc(F)cc2)n1CC[C@@H](O)C[C@@H](O)CC(=O)O [atorvastatin]
- selective inhibition of LSCe cells relative to normal HSPCs [1]: selectively inhibited LSCe cells relative to normal HSPCs

Structure (SMILES): CC1=C(O)C(=O)C=C2C1=CC=C1[C@@]2(C)CC[C@@]2(C)[C@@H]3C[C@](C)(C(=O)O)CC[C@]3(C)CC[C@]12C [celastrol]
- validated hit from the screen [1]: among the 155 validated hits

Structure (SMILES): COCc1c(C(C)C)nc(C(C)C)c(/C=C/[C@@H](O)C[C@@H](O)CC(=O)O)c1-c1ccc(F)cc1 [cerivastatin]
- selective inhibition of LSCe cells relative to normal HSPCs [1]: selectively inhibited LSCe cells relative to normal HSPCs

Structure (SMILES): CC(C)n1c(/C=C/C(O)CC(O)CC(=O)O)c(-c2ccc(F)cc2)c2ccccc21 (centres unmarked) [fluvastatin]
- selective inhibition of LSCe cells relative to normal HSPCs [1]: selectively inhibited LSCe cells relative to normal HSPCs

Structure (SMILES): CC[C@H](C)C(=O)O[C@H]1C[C@@H](C)C=C2C=C[C@H](C)[C@H](CC[C@@H]3C[C@@H](O)CC(=O)O3)[C@H]21 [lovastatin]
- EC50 [1]: ~200 nM
- toxicity to normal HSPCs ([2]; concentrations as high as 20 μM, co-culture with BMSCs): no apparent toxicity
- EC50 ([3]; read-out: EC50 against human AML cell lines): > 2000 nM
- EC50 [9]: > 2000 nM
- activity against patient-derived primary human leukemia cells (cobblestone area formation) [6]: inhibited cobblestone area formation for all 6 patient-derived AML samples
- inhibition of normal HSPC cobblestone area formation [10]: no inhibition
- relative inhibition of admixed LSCe cells and HSPCs [11]: selectively inhibited the dsRed^+ leukemia cells while sparing the GFP^+ HSPCs
- EC50 [12]: < 250 nM
- leukemia development after transplantation [13]: only one animal in the lovastatin group developed leukemia by 11.5 weeks
- survival of transplanted mice [14]: survived substantially longer

Structure (SMILES): CC(O)(CCO)CC(=O)O (centres unmarked) [mevalonate]
- rescue of the anti-leukemia effects of lovastatin [15]: fully rescued

Structure (SMILES): CCCCc1ccc2[nH]c(NC(=O)OC)nc2c1 [parbendazole]
- EC50 ([3]; read-out: EC50, AML cell line viability): < 625 nM

Structure (SMILES): C=C1C(=O)O[C@H]2[C@H]1CC/C(C)=C/CC[C@@]1(C)O[C@@H]21 [parthenolide]
- validated hit from the screen [1]: among the 155 validated hits

Structure (SMILES): CC[C@H](C)C(=O)O[C@H]1C[C@H](O)C=C2C=C[C@H](C)[C@H](CC[C@@H](O)C[C@@H](O)CC(=O)O)[C@H]21 [pravastatin]
- scoring in LSCe co-culture assay [1]: did not score
- anti-leukemia effect in patients [16]: preliminary evidence of an anti-leukemia effect
- scoring in model of FLT3-mutated AML [17]: did not score

Structure (SMILES): CC(C)c1nc(N(C)S(C)(=O)=O)nc(-c2ccc(F)cc2)c1/C=C/[C@@H](O)C[C@@H](O)CC(=O)O [rosuvastatin]
- selective inhibition of LSCe cells relative to normal HSPCs [1]: selectively inhibited LSCe cells relative to normal HSPCs

Structure (SMILES): CCC(C)(C)C(=O)O[C@H]1C[C@@H](C)C=C2C=C[C@H](C)[C@H](CC[C@@H]3C[C@@H](O)CC(=O)O3)[C@H]21 [simvastatin]
- selective inhibition of LSCe cells relative to normal HSPCs [1]: selectively inhibited LSCe cells relative to normal HSPCs

Structure (SMILES): Cc1c(C)c2c(c(C)c1O)CCC(C)(COc1ccc(CC3SC(=O)NC3=O)cc1)O2 (centres unmarked) [troglitazone]
- sensitivity of AML cell lines ([3]; concentrations as high as 35 μM): none of the AML cell lines tested was sensitive
- change in stromal morphology [4]: dose-dependent adipocytic change in the stroma
